Source: ChEMBL document CHEMBL4689842, “EUbOPEN Chemogenomics Library wave 1” (2021)

Legend:
[1] = tested on: U2OS; test: Multiplex assay against U2OS; type: toxicity, cell-based; conditions: human
Summary of the method: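 Cells were classed with CellPathfinder machine-learning gating, first as Hoechst high-intensity objects or normal cells, then (normal cells) as healthy, pyknosed or fragmented nuclei, and finally (pyknosed cells) as mitotic or apoptotic. Staining of live cells at seeding used Hoechst33342, BioTracker Green Microtubule Cytoskeleton Dye, MitoTracker Red and Annexin V Alexa Fluor 680, with imaging on a CQ1 microscope at 37°C and 5% CO2 after compound addition. Tubulin, mitochondrial-mass and membrane-permeability phenotypes are per cents of healthy-nucleus cells.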

[2] = tested on: U2OS; test: Incucyte cell viability with U2OS; type: toxicity, cell-based; conditions: human, 10 µM, compound concentration 10 uM; note: filed as whole numbers so only -1 and 0 and 1 occur
[3] = 12 h, 1 µM, compound concentration 1 uM, replicate 1
[4] = 12 h, 1 µM, compound concentration 1 uM, replicate 2
[5] = 12 h, 10 µM, compound concentration 10 uM, replicate 1
[6] = 12 h, 10 µM, compound concentration 10 uM, replicate 2
[7] = 24 h, 1 µM, compound concentration 1 uM, replicate 1
[8] = 24 h, 1 µM, compound concentration 1 uM, replicate 2
[9] = 24 h, 10 µM, compound concentration 10 uM, replicate 1
[10] = 24 h, 10 µM, compound concentration 10 uM, replicate 2

With `CCOC(=O)CCNc1cc(N2CCc3ccccc3CC2)nc(-c2ccccn2)n1` the “Population Apoptotic (%)” value [1, 3] was 37%, the “Population Fragmented Nuclei (%)” value [1, 3] was 7% and the “Population Healthy Nuclei (%)” value [1, 3] was 85%. For the same compound, the “Population Hoechst High Intensity Objects (%)” value [1, 3] was 3%, the “Population Membrane Permeable-Phenotype (%)” value [1, 3] was 14% and the “Population Mitochondria Different-Phenotype (%)” value [1, 3] was 40%. The “Population Mitotic Cells (%)” value [1, 3] was 62%, the “Population Normal (%)” value [1, 3] was 96% and the “Population Pyknosed Nuclei (%)” value [1, 3] was 6%. The “Population Tubulin-Different-Phenotype (%)” value [1, 3] was 30%, the “Total Cell Count” value [1, 3] was 244 and the “Population Apoptotic (%)” value [1, 4] was 45%. For the same compound, the “Population Fragmented Nuclei (%)” value [1, 4] was 4%, the “Population Healthy Nuclei (%)” value [1, 4] was 86% and the “Population Hoechst High Intensity Objects (%)” value [1, 4] was 8%. For the same compound, the “Population Membrane Permeable-Phenotype (%)” value [1, 4] was 13%, the “Population Mitochondria Different-Phenotype (%)” value [1, 4] was 27% and the “Population Mitotic Cells (%)” value [1, 4] was 54%. For the same compound, the “Population Normal (%)” value [1, 4] was 91%, the “Population Pyknosed Nuclei (%)” value [1, 4] was 9% and the “Population Tubulin-Different-Phenotype (%)” value [1, 4] was 23%. For the same compound, the “Total Cell Count” value [1, 4] was 141, the “Population Apoptotic (%)” value [1, 5] was 46% and the “Population Fragmented Nuclei (%)” value [1, 5] was 7%. The “Population Healthy Nuclei (%)” value [1, 5] was 82%, the “Population Hoechst High Intensity Objects (%)” value [1, 5] was 5% and the “Population Membrane Permeable-Phenotype (%)” value [1, 5] was 11%. For the same compound, the “Population Mitochondria Different-Phenotype (%)” value [1, 5] was 32%, the “Population Mitotic Cells (%)” value [1, 5] was 53% and the “Population Normal (%)” value [1, 5] was 94%. The “Population Pyknosed Nuclei (%)” value [1, 5] was 10%, the “Population Tubulin-Different-Phenotype (%)” value [1, 5] was 34% and the “Total Cell Count” value [1, 5] was 133. For the same compound, the “Population Apoptotic (%)” value [1, 6] was 40%, the “Population Fragmented Nuclei (%)” value [1, 6] was 3% and the “Population Healthy Nuclei (%)” value [1, 6] was 92%. For the same compound, the “Population Hoechst High Intensity Objects (%)” value [1, 6] was 9%, the “Population Membrane Permeable-Phenotype (%)” value [1, 6] was 9% and the “Population Mitochondria Different-Phenotype (%)” value [1, 6] was 29%. For the same compound, the “Population Mitotic Cells (%)” value [1, 6] was 60%, the “Population Normal (%)” value [1, 6] was 90% and the “Population Pyknosed Nuclei (%)” value [1, 6] was 3%. For the same compound, the “Population Tubulin-Different-Phenotype (%)” value [1, 6] was 26%, the “Total Cell Count” value [1, 6] was 126 and the “Population Apoptotic (%)” value [1, 7] was 33%. For the same compound, the “Population Fragmented Nuclei (%)” value [1, 7] was 5%, the “Population Healthy Nuclei (%)” value [1, 7] was 91% and the “Population Hoechst High Intensity Objects (%)” value [1, 7] was 1%. For the same compound, the “Population Membrane Permeable-Phenotype (%)” value [1, 7] was 11%, the “Population Mitochondria Different-Phenotype (%)” value [1, 7] was 36% and the “Population Mitotic Cells (%)” value [1, 7] was 66%. The “Population Normal (%)” value [1, 7] was 98%, the “Population Pyknosed Nuclei (%)” value [1, 7] was 3% and the “Population Tubulin-Different-Phenotype (%)” value [1, 7] was 36%. The “Total Cell Count” value [1, 7] was 264, the “Population Apoptotic (%)” value [1, 8] was 16% and the “Population Fragmented Nuclei (%)” value [1, 8] was 8%. The “Population Healthy Nuclei (%)” value [1, 8] was 87%, the “Population Hoechst High Intensity Objects (%)” value [1, 8] was 10% and the “Population Membrane Permeable-Phenotype (%)” value [1, 8] was 10%. The “Population Mitochondria Different-Phenotype (%)” value [1, 8] was 28%, the “Population Mitotic Cells (%)” value [1, 8] was 83% and the “Population Normal (%)” value [1, 8] was 89%. The “Population Pyknosed Nuclei (%)” value [1, 8] was 4%, the “Population Tubulin-Different-Phenotype (%)” value [1, 8] was 23% and the “Total Cell Count” value [1, 8] was 146. The “Population Apoptotic (%)” value [1, 9] was 64%, the “Population Fragmented Nuclei (%)” value [1, 9] was 7% and the “Population Healthy Nuclei (%)” value [1, 9] was 83%. The “Population Hoechst High Intensity Objects (%)” value [1, 9] was 5%, the “Population Membrane Permeable-Phenotype (%)” value [1, 9] was 7% and the “Population Mitochondria Different-Phenotype (%)” value [1, 9] was 37%. The “Population Mitotic Cells (%)” value [1, 9] was 35%, the “Population Normal (%)” value [1, 9] was 94% and the “Population Pyknosed Nuclei (%)” value [1, 9] was 8%. For the same compound, the “Population Tubulin-Different-Phenotype (%)” value [1, 9] was 13%, the “Total Cell Count” value [1, 9] was 181 and the “Population Apoptotic (%)” value [1, 10] was 81%. For the same compound, the “Population Fragmented Nuclei (%)” value [1, 10] was 4%, the “Population Healthy Nuclei (%)” value [1, 10] was 88% and the “Population Hoechst High Intensity Objects (%)” value [1, 10] was 7%. For the same compound, the “Population Membrane Permeable-Phenotype (%)” value [1, 10] was 8%, the “Population Mitochondria Different-Phenotype (%)” value [1, 10] was 36% and the “Population Mitotic Cells (%)” value [1, 10] was 18%. For the same compound, the “Population Normal (%)” value [1, 10] was 92%, the “Population Pyknosed Nuclei (%)” value [1, 10] was 7% and the “Population Tubulin-Different-Phenotype (%)” value [1, 10] was 9%. The “Total Cell Count” value [1, 10] was 165, the “Growth Rate” value ([2]; 0 h, replicate number 1, timepoint 0 hours) was 0 and the “Growth Rate” value ([2]; 0 h, replicate number 2, timepoint 0 hours) was 1. For the same compound, the “Growth Rate” value ([2]; 6 h, replicate number 1, timepoint 6 hours) was 0, the “Growth Rate” value ([2]; 12 h, replicate number 1, timepoint 12 hours) was 0 and the “Growth Rate” value ([2]; 18 h, replicate number 1, timepoint 18 hours) was 0. The “Growth Rate” value ([2]; 24 h, replicate number 1, timepoint 24 hours) was 0.
